Rpn11 block = Rpn11 (PSMD14) deubiquitinase inhibitors, primary screen, biochemical, fluorescence polarization, uHTS; 26S proteasome non-ATPase regulatory subunit 14 (Homo sapiens), O00487; human 26S proteasome, Ub4-pepOG fluorescence polarization; 20S core pre-blocked with epoxomicin; inhibition, % at 20 µM; actives 0.59% (n = 360,000); AID 588493, 2011;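 active = inhibition at 20 µM, scaled to each plate's controls, above about 33%, limit read from the data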
CSN deneddyl inh = inhibitors of CSN-mediated cullin deneddylation, primary screen, biochemical, fluorescence polarization, uHTS. inhibition, % at 12.5 µM. actives 0.38% (n = 360,000). Purified CSN, SCF-Nedd8-OG deneddylation;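 active = pattern-corrected inhibition above about 35%, with an unprinted fluorescence ratio check between 0.5 and 1.5, limit read from the data, passing the limit was not always enough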;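 also: 0% = enzyme with substrate and 100% = substrate without enzyme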
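assay system = purified human Csn5 enzyme expressed in HEK293T cells | amount = 0.24 nM enzyme | buffer or medium = Tris/NaCl/DTT buffer, pH 7.5 | reagent = 10 nM SCFSkp2-Nedd8OG | compound = one concentration, 12.5 µM, 0.25% DMSO | times = 90 min reaction at room temperature | signal = FP | read-out basis = % inhibition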
PREPL inh = PREPL enzyme inhibitors, primary screen, biochemical, fluorescence polarization; actives 0.68% (n = 320,000); Prolyl endopeptidase-like (Homo sapiens), Q4J6C6; inhibition, % at 5.96 µM; AID 2751, 2010; recombinant PREPL, fluorescence polarization activity-based probe; in the data active = inhibition above about 43%;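 also: 0% = enzyme with DMSO and 100% = wells lacking enzyme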
HNF4A DNA FP = change in binding of human HNF4A to DNA, primary screen, biochemical, fluorescence polarization, FITC-DNA; AID 1224865, 2016; actives 0.3% (n = 360,000); activity change, % at 10 µM; Hepatocyte nuclear factor 4-alpha (Homo sapiens), P41235; 1 h; in the data active = activity change above about 30%, passing the limit was not always enough
Tb MetRS inh = T. brucei MetRS inhibitors, primary screen, biochemical, luminescence. methionyl-tRNA synthetase (Trypanosoma brucei brucei). purified T. brucei MetRS, ATP depletion, Kinase-Glo luminescence. inhibition, % at 11.9 µM. actives 0.4% (n = 360,000). AID 624268, 2012;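 active = inhibition above a per-plate cutoff of the control wells' mean inhibition plus 3 SD, cut at about 5.5% in these data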;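 also: 0% = DMSO wells median and 100% = median of wells with control inhibitor compound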
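Measured by: Kinase-Glo luciferase luminescence reporting remaining unconsumed ATP. Material: purified T. brucei MetRS enzyme. Doses: 11.9 µM compound single dose, 0.9% DMSO. Medium: HEPES buffer containing pyrophosphatase, BSA, spermine, DTT. Times: 15 min preincubation, 2 h reaction, all 25 °C. Reagent: methionine, ATP and bulk E. coli tRNA.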
Neddylation inh = inhibitors of cullin neddylation, primary screen, biochemical, TR-FRET, uHTS, NAE and Ubc12; NEDD8-conjugating enzyme Ubc12 (Homo sapiens) + NEDD8-activating enzyme E1 regulatory …; inhibition, % at 25 µM; actives 0.58% (n = 360,000); in the data active = inhibition above about 36%
Target sequence (P61081 whole entry, looked up): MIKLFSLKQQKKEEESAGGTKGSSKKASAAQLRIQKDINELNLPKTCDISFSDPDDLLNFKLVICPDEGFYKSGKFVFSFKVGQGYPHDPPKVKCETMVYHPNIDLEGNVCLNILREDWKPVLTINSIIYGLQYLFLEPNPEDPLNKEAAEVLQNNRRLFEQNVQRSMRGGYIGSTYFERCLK
Target sequence (Q13564 whole entry, looked up): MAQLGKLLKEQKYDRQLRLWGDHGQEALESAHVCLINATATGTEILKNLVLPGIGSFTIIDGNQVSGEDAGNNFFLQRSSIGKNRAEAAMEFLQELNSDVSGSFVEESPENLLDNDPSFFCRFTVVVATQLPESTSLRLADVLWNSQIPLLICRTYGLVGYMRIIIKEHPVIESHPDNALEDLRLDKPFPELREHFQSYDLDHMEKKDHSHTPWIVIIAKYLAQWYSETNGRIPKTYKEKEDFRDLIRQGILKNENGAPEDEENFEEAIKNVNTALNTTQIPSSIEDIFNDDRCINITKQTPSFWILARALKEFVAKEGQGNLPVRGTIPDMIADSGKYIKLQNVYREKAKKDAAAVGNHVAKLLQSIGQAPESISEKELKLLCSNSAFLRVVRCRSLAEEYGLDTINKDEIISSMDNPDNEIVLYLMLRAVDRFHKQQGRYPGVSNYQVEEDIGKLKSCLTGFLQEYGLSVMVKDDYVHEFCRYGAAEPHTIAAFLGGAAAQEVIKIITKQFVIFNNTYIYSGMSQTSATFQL
The depositor's hits bear a star; . = no result shown; + = active, no number. This is a sample that favours compounds with a hit; in the whole collection about 2.4% have one here.

SMILES	Rpn11 block	CSN deneddyl inh	PREPL inh	HNF4A DNA FP	Tb MetRS inh	Neddylation inh
C=CCn1c(/N=C/c2ccc(N(C)C)cc2)nc2ccccc21	.	26	7	59*	2	-23
Cc1ccc(N=C2NC(=O)/C(=C\c3ccco3)S2)cc1	12	3	-1	4	0	-13
CC1=[N+](C)c2ccc3ccccc3c2C1(C)C	11	5	-125	2	-1	44*
CCOC(=O)c1cc(NC(=O)c2ccccc2)c(=O)oc1C(F)(F)F	-1	14	.	46*	0	5
CC1CCCC(C)N1C(=O)CN1C(=O)NC2(CCCCCC2)C1=O (centres undefined)	-3	-1	.	-1	0	-4
COc1ccc(-c2ccnc3cc(C(=O)O)nn23)cc1	7	3	5	-1	1	53*
O=C(Cc1ccc(NC(=O)C2CCN(C(=O)C3CC3)CC2)cc1)Nc1cccc(C(=O)N2CCCCC2)c1	3	3	.	-1	0	-1
Cc1ccc(C)c(NS(=O)(=O)c2cc3c4c(c2)CC(=O)N4CCC3)c1	-5	-1	5	-1	0	2
O=C(Nc1c(-c2ccc(Cl)cc2)[nH][nH]c1=O)c1ccc(Br)cc1	9	-2	.	0	0	0
O=C(COC(=O)c1ccccc1O)Nc1cc(S(=O)(=O)N2CCCCCC2)ccc1Cl	-1	-3	12	1	0	49*
O=C(Nc1cccc(C(F)(F)F)c1)C1=CC=CN2CCS(=O)(=O)N=C12	0	2	-2	5	0	1
CCOC(=O)c1cn(-c2ccccc2)nc1-c1cccnc1	-6	-2	16	-3	-1	7
CCNC(=S)N(CCO)Cc1cc2cc3c(cc2[nH]c1=O)OCO3	-3	7	6	1	1	28
COc1ccc(Cc2nc3ccccc3n2CC(=O)N/N=C/c2ccc(O)cc2)cc1OC	-3	1	5	1	0	-3
COc1ccc2[nH]c3c4c(ccc3c2c1)C(=O)C=CC4=O	36	5	.	46*	1	.
CN1Cc2c(N3CCOCC3)nc3sc(C(=O)c4ccc(Br)cc4)c(N)c3c2CC1(C)C	2	-1	68*	6	0	41*
Cc1ccc(-n2cc(C(=O)c3ccc(N4CCN(C)CC4)cc3)nn2)cc1Cl	7	-1	38	105*	0	4
Cc1ccc(Nc2nc(C)c(CCC(C)C)c(=O)[nH]2)cc1	-3	0	13	-2	0	9
CC1N(C)c2cccc3cccc(c23)N1C	71*	3	17	32	0	.
CCOc1ccc(S(=O)(=O)Nc2nc3ccccc3nc2-n2ccc(=NC(=O)c3cccs3)cc2)cc1	.	46*	5	28	0	-110
COc1ccc(/C=C/C(=O)NCC(=O)n2nc(C)cc2C)cc1	-8	-6	1	0	-1	-8
CCOC(=O)C1C(=O)NC(SCC(N)=O)=C(C#N)C1c1ccccc1OCC (centres undefined)	.	43*	-10	99*	0	-13
COc1ccc(N2CCN(c3nc4c(c(=O)[nH]c(=O)n4C)n3Cc3cccc(C)c3)CC2)cc1	-3	-12	51*	-2	-1	2
CN1CCc2c(sc(NC(=O)c3ccc4ccccc4c3)c2C(N)=O)C1	.	33	22	32	0	32
CCN(CC)C(=O)C1c2ccccc2Oc2ccccc21	-161	-59	54*	-118	-1	21

High-throughput results: PubChem, several laboratories
